Results taken from ChEMBL document CHEMBL2346561, “Development of 2'-substituted (2S,1'R,2'S)-2-(carboxycyclopropyl)glycine analogues as potent N-methyl-d-aspartic acid receptor agonists” (J Med Chem, 2013).
pEC50, pKi: −log10 of the molar value.

What was measured:
[1] = molecular target: Ionotropic glutamate receptor NMDA 1/2D (Rattus norvegicus, UniProt P35439+Q62645); assay: Agonist activity at rat recombinant wild type GluN1/GluN2D receptor expressed in Xenopus laevis oocytes by two electrode voltage clamp technique; assay type: cell-based, Oocyte
Outline: (§1)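 cRNA-injected Xenopus oocytes co-expressing GluN1 with GluN2A, 2B, 2C or 2D; two-electrode voltage clamp at −60 to −40 mV; perfusion with extracellular solution (mM: 90 NaCl, 0.5 BaCl₂, 1 KCl, 0.01 EDTA, 10 HEPES, pH 7.4) always containing 50 μM glycine. Concentration–response data per oocyte fitted to Hill equation; mean logEC₅₀ and nH ± SEM across oocytes.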

[2] = molecular target: Glutamate NMDA receptor; Grin1/Grin2c (Rattus norvegicus, UniProt P35439+Q00961); assay: Agonist activity at rat recombinant wild type GluN1/GluN2C receptor expressed in Xenopus laevis oocytes by two electrode voltage clamp technique; assay type: cell-based, Oocyte; outline: as §1
Glutamate NMDA receptor = assay: Displacement of [3H]CGP39653 from NMDA receptor in rat cortical synaptosomes; assay type: subcellular, Brain
Outline: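 Rat cortical synaptosome membranes; 2 nM [³H]CGP 39653 (Kd = 6 nM) as radioligand for native NMDA receptors; Ki derived from displacement via Cheng-Prusoff relationship.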

[3] = Displacement of [3H]KA from KA receptor in rat cortical synaptosomes; assay type: subcellular, Brain
[4] = molecular target: Glutamate NMDA receptor; Grin1/Grin2a (Rattus norvegicus) (UniProt P35439+Q00959); assay: Ratio of compound Imax to glutamate Imax for rat recombinant wild type GluN1/GluN2A receptor; assay type: protein-complex assay
[5] = molecular target: Ionotropic glutamate receptor NMDA 1/2D (Rattus norvegicus) (UniProt P35439+Q62645); assay: Ratio of compound Imax to glutamate Imax for rat recombinant wild type GluN1/GluN2D receptor; assay type: protein-complex assay
[6] = molecular target: Glutamate NMDA receptor; Grin1/Grin2b (Rattus norvegicus, UniProt P35439+Q00960); assay: Agonist activity at rat recombinant wild type GluN1/GluN2B receptor expressed in Xenopus laevis oocytes by two electrode voltage clamp technique; assay type: cell-based, Oocyte; outline: as §1
[7] = molecular target: Glutamate NMDA receptor; Grin1/Grin2b (Rattus norvegicus) (UniProt P35439+Q00960); assay: Ratio of compound Imax to glutamate Imax for rat recombinant wild type GluN1/GluN2B receptor; assay type: protein-complex assay
[8] = molecular target: Glutamate NMDA receptor; Grin1/Grin2c (Rattus norvegicus) (UniProt P35439+Q00961); assay: Ratio of compound Imax to glutamate Imax for rat recombinant wild type GluN1/GluN2C receptor; assay type: protein-complex assay
[9] = molecular target: Glutamate NMDA receptor; Grin1/Grin2a (Rattus norvegicus, UniProt P35439+Q00959); assay: Agonist activity at rat recombinant wild type GluN1/GluN2A receptor expressed in Xenopus laevis oocytes by two electrode voltage clamp technique; assay type: cell-based, Oocyte; details: for pEC50: read-out: EC50; outline: as §1
[10] = Displacement of [3H]AMPA from AMPA receptor in rat cortical synaptosomes; assay type: subcellular, Brain

EC50 ([9]; oocyte) | SMILES | pEC50 [1] | pEC50 [2] | pKi (Glutamate NMDA receptor) | pKi [3] | Ratio [4] | Ratio [5] | pEC50 [6] | Ratio [7] | Ratio [8] | pEC50 [9] | pKi [10]
– | CC[C@]1(C(=O)O)C[C@H]1[C@H](N)C(=O)O | 7.10 | 6.27 | 7.21 | 6.21 | 0.83 | 0.91 | 6.57 | 1.02 | 0.81 | 5.93 | < 4.00
– | N[C@H](C(=O)O)[C@@H]1C[C@@H]1C(=O)O | 7.44 | 6.96 | 8.19 | 6.51 | 0.99 | 1.11 | 7.08 | 1.23 | 0.9 | 6.58 | 5.96
Not Active | CCCc1cnn(O)c1[C@@H](N)C(=O)O | 3.82 | 3.37 | 4.85 | < 4.00 | – | 0.37 | 3.98 | 0.06 | 0.22 | – | < 4.00
– | C[C@]1(C(=O)O)C[C@H]1[C@H](N)C(=O)O | 7.59 | 6.91 | 8.10 | 6.96 | 0.94 | 0.83 | 7.35 | 1.14 | 0.81 | 6.56 | 4.54
– | CCCC[C@]1(C(=O)O)C[C@H]1[C@H](N)C(=O)O | 5.48 | 4.80 | 5.89 | < 4.00 | 0.65 | 0.94 | 4.99 | 1.07 | 0.85 | 4.54 | < 4.00
– | NC(C(=O)O)c1ccnn1O (racemic) | – | – | – | < 4.00 | 0.45 | – | – | 0.58 | 0.52 | – | < 4.00
– | CCC[C@]1(C(=O)O)C[C@H]1[C@H](N)C(=O)O | 5.18 | 4.52 | 5.92 | 4.68 | 0.67 | 0.89 | 4.80 | 1.05 | 0.7 | 4.33 | < 4.00
